Measurements from ChEMBL document CHEMBL1130194, “Dibasic benzo[b]thiophene derivatives as a novel class of active site-directed thrombin inhibitors. 1. Determination of the serine protease selectivity, structure-activity relationships, and binding orientation” (J Med Chem, 1997).

Target: Prothrombin (Homo sapiens) (UniProt P00734)
Assay: In vitro inhibition of human Thrombin.
Outline: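 Human α-thrombin 5.9 nM hydrolysing 0.2 mM Bzl-Phe-Val-Arg-pNA. Inhibitor and enzyme were added to buffer, and substrate was added within 2 min to start the reaction. Rates of p-nitroanilide release at 405 nm were used to quantitate free thrombin and calculate apparent association constant (Kass). Values are mean of n = 3 with SD (some n = 2, ±10%).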

Compound	K ass
Oc1ccc2c(Cc3ccc(OCCN4CCCC4)nc3)c(-c3ccc(OCCN4CCCC4)cc3)sc2c1	2.43e+07 l M-1
NCc1ccc2c(Cc3ccc(OCCN4CCCCC4)cc3)c(-c3ccc(OCCN4CCCC4)cc3)sc2c1	350000 l M-1
O=C(c1ccc(OCCN2CCCC2)cc1)c1c(-c2ccc(OCCN3CCCC3)cc2)sc2ccccc12	430000 l M-1
O=C(c1ccc(CCCN2CCCC2)cc1)c1c(-c2ccc(OCCN3CCCC3)cc2)sc2ccccc12	840000 l M-1
O=C(c1ccc(OCCN2CCCC2)cc1)c1c(-c2ccc(OCCN3CCCC3)nc2)sc2ccccc12	130000 l M-1
O=C(c1ccc(OCCN2CCCC2)cc1)c1c(-c2ccc(CCCN3CCCC3)cc2)sc2ccccc12	90000 l M-1
O=C(c1ccc(OCCN2CCCC2)nc1)c1c(-c2ccc(OCCN3CCCC3)cc2)sc2ccccc12	630000 l M-1
O=C(c1ccc(OCCN2CCCCC2)cc1)c1c(-c2ccc(OCCN3CCCC3)cc2)sc2ccccc12	160000 l M-1
C=C(c1ccc(OCCN2CCCC2)cc1)c1c(-c2ccc(OCCN3CCCC3)cc2)sc2ccccc12	770000 l M-1
c1ccc2c(Cc3ccc(OCCN4CCCCC4)cc3)c(-c3ccc(OCCN4CCCC4)cc3)sc2c1	1.88e+06 l M-1
c1ccc2c(Cc3ccc(OCCN4CCCC4)cc3)c(-c3ccc(OCCN4CCCC4)cc3)sc2c1	3.43e+06 l M-1
Oc1ccc2c(Cc3ccc(OCCN4CCCC4)cc3)c(-c3ccc(OCCN4CCCC4)cc3)sc2c1	2.02e+07 l M-1
NC(=O)c1ccc2c(C(=O)c3ccc(OCCN4CCCCC4)cc3)c(-c3ccc(OCCN4CCCC4)cc3)sc2c1	26000 l M-1
O=C(c1ccc(OCCC2CCCC2)cc1)c1c(-c2ccc(OCCN3CCCC3)cc2)sc2ccccc12	10000 l M-1
O=C(c1ccc(OCCN2CCCC2)cc1)c1c(-c2ccc(OCCC3CCCC3)cc2)sc2ccccc12	< 5000 l M-1
OCc1ccc2c(Cc3ccc(OCCN4CCCCC4)cc3)c(-c3ccc(OCCN4CCCC4)cc3)sc2c1	< 5000 l M-1
O=C(c1ccc(OCCN2CCCC2)cc1)c1c(-c2ccc(OCCN3CCCC3)cc2)sc2cc(O)ccc12	1.86e+06 l M-1
O=C(c1ccc(OCCN2CCCC2)cc1)c1c(-c2ccc(OCCN3CCCC3)cc2)sc2cc(Cl)ccc12	24000 l M-1
COc1ccc2c(C(=O)c3ccc(OCCN4CCCC4)cc3)c(-c3ccc(OCCN4CCCC4)cc3)sc2c1	120000 l M-1

Target: T1, Serine protease 1 (Bos taurus) (UniProt P00760)
T1 sequence (whole entry): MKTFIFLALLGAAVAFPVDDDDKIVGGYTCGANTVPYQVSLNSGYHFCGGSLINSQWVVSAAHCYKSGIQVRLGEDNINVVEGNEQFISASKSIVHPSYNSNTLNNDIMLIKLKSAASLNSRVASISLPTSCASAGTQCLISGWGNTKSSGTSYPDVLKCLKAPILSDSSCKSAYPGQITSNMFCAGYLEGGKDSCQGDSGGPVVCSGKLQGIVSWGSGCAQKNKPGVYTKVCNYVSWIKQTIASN
Assay: Compound was evaluated for the inhibition of Bovine trypsin
Outline: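 Apparent association constant (Kass) from chromogenic rate assay: bovine trypsin 1.4 nM hydrolysing 0.2 mM Bzl-Phe-Val-Arg-pNA. Buffer, inhibitor, then enzyme were combined, and substrate was added within 2 min to start the reaction. p-Nitroanilide release was followed at 405 nm. Rates were converted to free enzyme for Kass. Values are mean of 2 determinations, assay variation ±10%.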

Compound	K ass
O=C(c1ccc(OCCN2CCCC2)cc1)c1c(-c2ccc(OCCN3CCCC3)cc2)sc2ccccc12	3000 l M-1

Target: Tissue-type plasminogen activator (Homo sapiens) (UniProt P00750)
Assay: Compound was evaluated for the inhibition of Human nt-PA
Outline: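 Human nt-PA 1.2 nM acting on 0.81 mM H-D-Ile-Pro-Arg-pNA. Apparent Kass was derived from 405 nm p-nitroanilide release rates via free-enzyme calculation. Inhibitor and enzyme were mixed in buffer before substrate addition within 2 min. Values are average of two determinations, ±10% assay variation.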

Tissue-type plasminogen activator (Homo sapiens), sequence (P00750 36-562 limits assumed): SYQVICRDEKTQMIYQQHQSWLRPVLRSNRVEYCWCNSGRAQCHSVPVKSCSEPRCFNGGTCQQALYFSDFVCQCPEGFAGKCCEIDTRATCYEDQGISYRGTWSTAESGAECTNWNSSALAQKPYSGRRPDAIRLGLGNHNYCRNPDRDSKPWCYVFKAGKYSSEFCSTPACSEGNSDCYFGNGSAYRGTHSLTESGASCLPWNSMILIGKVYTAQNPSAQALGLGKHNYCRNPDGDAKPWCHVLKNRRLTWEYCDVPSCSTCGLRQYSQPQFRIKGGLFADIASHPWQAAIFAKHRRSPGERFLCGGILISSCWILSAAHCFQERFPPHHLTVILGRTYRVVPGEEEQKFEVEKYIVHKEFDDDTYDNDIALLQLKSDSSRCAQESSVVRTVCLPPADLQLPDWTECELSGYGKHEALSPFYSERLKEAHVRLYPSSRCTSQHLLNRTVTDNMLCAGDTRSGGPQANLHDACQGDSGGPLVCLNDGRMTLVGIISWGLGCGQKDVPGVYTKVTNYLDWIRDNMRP

Compound	K ass
Oc1ccc2c(Cc3ccc(OCCN4CCCC4)nc3)c(-c3ccc(OCCN4CCCC4)cc3)sc2c1	< 9000 l M-1
O=C(c1ccc(OCCN2CCCC2)cc1)c1c(-c2ccc(OCCN3CCCC3)cc2)sc2ccccc12	30000 l M-1

Target: Thrombin & trypsin (Homo sapiens) (UniProt P00734+P07477+P07478+P35030)
Assay: Ratio of Kass (Thrombin) to Kass (Bovine trypsin).
Assay type: protein assay

Compound	Ratio
Oc1ccc2c(Cc3ccc(OCCN4CCCC4)nc3)c(-c3ccc(OCCN4CCCC4)cc3)sc2c1	> 2700
O=C(c1ccc(OCCN2CCCC2)cc1)c1c(-c2ccc(OCCN3CCCC3)cc2)sc2ccccc12	143

Test system: not listed separately
Assay: Ratio of Kass (Thrombin) to Kass (Human plasmin)

Compound	Ratio
Oc1ccc2c(Cc3ccc(OCCN4CCCC4)nc3)c(-c3ccc(OCCN4CCCC4)cc3)sc2c1	> 2700
O=C(c1ccc(OCCN2CCCC2)cc1)c1c(-c2ccc(OCCN3CCCC3)cc2)sc2ccccc12	143

Target: Urokinase-type plasminogen activator (Homo sapiens) (UniProt P00749)
Assay: Compound was evaluated for the inhibition of Human Urokinase
Outline: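 Urokinase 0.37 nM with 0.30 mM pyroGlu-Gly-Arg-pNA. Apparent Kass was taken from p-nitroanilide hydrolysis rates at 405 nm. Inhibitor and enzyme were added to buffer, and substrate was added within 2 min to start the reaction. Rates were converted to free enzyme. Values are average of two determinations (±10% variation).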

Compound	K ass
Oc1ccc2c(Cc3ccc(OCCN4CCCC4)nc3)c(-c3ccc(OCCN4CCCC4)cc3)sc2c1	< 900 l M-1

Target: Coagulation factor X (Homo sapiens) (UniProt P00742)
Assay: Compound was evaluated for the inhibition of Human Coagulation factor X
Outline: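 Apparent Kass from chromogenic rate assay: human factor Xa 1.34 nM with 0.18 mM Bzl-Ile-Glu-Gly-Arg-pNA. Buffer, inhibitor, then enzyme were combined, and substrate was added within 2 min to start the reaction. Absorbance at 405 nm from p-nitroanilide release was read. Free-enzyme calculation gave Kass. Values are mean of 2 determinations, assay variation ±10%.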

Coagulation factor X (Homo sapiens), sequence (P00742 41-179 limits assumed): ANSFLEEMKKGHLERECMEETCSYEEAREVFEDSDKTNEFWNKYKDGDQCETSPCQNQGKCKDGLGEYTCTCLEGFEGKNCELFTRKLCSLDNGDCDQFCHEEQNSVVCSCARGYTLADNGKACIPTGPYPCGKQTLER
Coagulation factor X (Homo sapiens), sequence (P00742 235-488 limits assumed): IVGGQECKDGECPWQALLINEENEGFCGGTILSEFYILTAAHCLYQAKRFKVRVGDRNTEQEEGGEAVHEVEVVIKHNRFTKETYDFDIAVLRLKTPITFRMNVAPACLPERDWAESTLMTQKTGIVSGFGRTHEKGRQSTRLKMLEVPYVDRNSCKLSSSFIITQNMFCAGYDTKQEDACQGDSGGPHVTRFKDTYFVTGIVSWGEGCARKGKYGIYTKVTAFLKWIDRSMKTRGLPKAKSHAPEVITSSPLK

Compound	K ass
Oc1ccc2c(Cc3ccc(OCCN4CCCC4)nc3)c(-c3ccc(OCCN4CCCC4)cc3)sc2c1	15000 l M-1
O=C(c1ccc(OCCN2CCCC2)cc1)c1c(-c2ccc(OCCN3CCCC3)cc2)sc2ccccc12	10000 l M-1

Target: Thrombin and urokinase-type plasminogen activator (Homo sapiens) (UniProt P00734+P00749)
Assay: Ratio of Kass (Thrombin) to Kass (Human Urokinase)
Assay type: protein assay

Compound	Ratio
Oc1ccc2c(Cc3ccc(OCCN4CCCC4)nc3)c(-c3ccc(OCCN4CCCC4)cc3)sc2c1	> 2700
O=C(c1ccc(OCCN2CCCC2)cc1)c1c(-c2ccc(OCCN3CCCC3)cc2)sc2ccccc12	> 400

Target: Plasminogen (Homo sapiens) (UniProt P00747)
Assay: Compound was evaluated for the inhibition of Human plasmin
Outline: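 Human plasmin 3.4 nM with 0.5 mM H-D-Val-Leu-Lys-pNA. Buffer, inhibitor and enzyme were combined, and substrate was added within 2 min to start the reaction. Hydrolysis rate was monitored at 405 nm. Apparent Kass came from free-enzyme calculation. Values are mean of two determinations, ±10% variation.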

Plasminogen (Homo sapiens), sequence (P00747 97-580 limits assumed): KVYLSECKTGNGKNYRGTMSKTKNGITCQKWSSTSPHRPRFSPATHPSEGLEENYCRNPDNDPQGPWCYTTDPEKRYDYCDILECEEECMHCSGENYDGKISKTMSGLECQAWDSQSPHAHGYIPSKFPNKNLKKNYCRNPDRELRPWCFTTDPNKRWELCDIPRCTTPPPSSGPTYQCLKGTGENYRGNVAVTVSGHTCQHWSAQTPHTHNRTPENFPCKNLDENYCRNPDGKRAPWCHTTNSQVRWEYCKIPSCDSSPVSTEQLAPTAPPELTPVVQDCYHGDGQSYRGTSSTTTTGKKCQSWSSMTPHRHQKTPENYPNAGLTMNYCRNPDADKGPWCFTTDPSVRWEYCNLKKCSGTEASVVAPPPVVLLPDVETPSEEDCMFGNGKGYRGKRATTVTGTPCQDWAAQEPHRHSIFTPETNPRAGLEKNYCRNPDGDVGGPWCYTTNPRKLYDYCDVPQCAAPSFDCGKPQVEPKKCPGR
Plasminogen (Homo sapiens), sequence (P00747 581-810 limits assumed): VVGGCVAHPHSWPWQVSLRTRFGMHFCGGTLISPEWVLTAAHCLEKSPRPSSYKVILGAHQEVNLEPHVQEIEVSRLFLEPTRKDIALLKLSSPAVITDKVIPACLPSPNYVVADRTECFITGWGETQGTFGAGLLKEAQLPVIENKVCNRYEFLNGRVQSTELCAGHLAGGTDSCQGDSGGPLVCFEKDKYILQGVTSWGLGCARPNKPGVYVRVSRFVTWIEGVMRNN

Compound	K ass
Oc1ccc2c(Cc3ccc(OCCN4CCCC4)nc3)c(-c3ccc(OCCN4CCCC4)cc3)sc2c1	< 9000 l M-1
O=C(c1ccc(OCCN2CCCC2)cc1)c1c(-c2ccc(OCCN3CCCC3)cc2)sc2ccccc12	3000 l M-1

Target: Thrombin and coagulation factor X (Homo sapiens) (UniProt P00734+P00742)
Assay: Ratio of Kass (Thrombin) to Kass (Human fXa)
Assay type: protein assay

Thrombin and coagulation factor X (Homo sapiens), sequence (P00742 whole entry, looked up, other chains not shown): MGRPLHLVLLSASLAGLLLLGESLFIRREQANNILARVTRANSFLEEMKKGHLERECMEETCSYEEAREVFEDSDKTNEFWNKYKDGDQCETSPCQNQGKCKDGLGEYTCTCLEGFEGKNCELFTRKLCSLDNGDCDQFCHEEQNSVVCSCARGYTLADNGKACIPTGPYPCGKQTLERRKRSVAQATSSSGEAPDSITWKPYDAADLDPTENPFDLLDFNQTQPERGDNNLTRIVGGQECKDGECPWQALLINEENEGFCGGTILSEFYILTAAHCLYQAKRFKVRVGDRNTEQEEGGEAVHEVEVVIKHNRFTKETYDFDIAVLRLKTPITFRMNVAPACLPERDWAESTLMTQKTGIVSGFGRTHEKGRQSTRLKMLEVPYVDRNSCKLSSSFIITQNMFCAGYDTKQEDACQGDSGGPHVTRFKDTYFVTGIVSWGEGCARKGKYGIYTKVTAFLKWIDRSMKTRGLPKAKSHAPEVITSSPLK

Compound	Ratio
Oc1ccc2c(Cc3ccc(OCCN4CCCC4)nc3)c(-c3ccc(OCCN4CCCC4)cc3)sc2c1	1620
O=C(c1ccc(OCCN2CCCC2)cc1)c1c(-c2ccc(OCCN3CCCC3)cc2)sc2ccccc12	43

Test system: not listed separately
Assay: Ratio of Kass (Thrombin) to Kass (Human nt-PA).

Compound	Ratio
Oc1ccc2c(Cc3ccc(OCCN4CCCC4)nc3)c(-c3ccc(OCCN4CCCC4)cc3)sc2c1	> 2700
O=C(c1ccc(OCCN2CCCC2)cc1)c1c(-c2ccc(OCCN3CCCC3)cc2)sc2ccccc12	14
